As usually defined, the EC50 is the concentration that produces a half-maximal response. Read a low EC50 as an effect from little substance.

Data on seven compounds can be found in ChEMBL document CHEMBL4699495, “Synthesis and biological evaluation of 5'-C-methyl nucleotide prodrugs for treating HCV infections” (Bioorg Med Chem Lett, 2020).

Data set [1] can be described thus: Cytotoxicity against human HuH-7-Luc/Neo-ET cells. The note with it: read-out: TC50 (the source's name). In kind it is cell-based. An outline of the steps:
(§1)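 HCV genotype 1b subgenomic replicon carried in Huh-7 Luc/Neo ET cells. Antiviral EC50 and cytotoxic TC50 were both determined in these cells. Each value is the average of triplicate experiments.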

Another data set has as its system Hepatitis C virus. The data set is described as follows: Antiviral activity against HCV subtype 1b infected in human HuH-7-Luc/Neo-ET cells by luciferase replicon-reporter gene assay. The format is functional, organism-based, Hepacivirus hominis. The essentials: as §1
For orientation: Replicon systems follow genome replication, usually without infectious particles.

A short description of data set [2]: Therapeutic index, ratio of TC50 for human HuH-7-Luc/Neo-ET cells to EC50 for HCV infected in human HuH7-Luc/Neo-ET cells. In kind it is toxicity. An outline of the steps:
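Therapeutic index calculated as TC50/EC50. Both values came from Huh-7 Luc/Neo ET cells bearing an HCV genotype 1b replicon, and each was averaged from triplicate experiments.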

For `CC(C)OC(=O)[C@H](C)N[P@@](=O)(Oc1ccccc1)O[C@@H](C)[C@H]1O[C@@H](n2ccc(=O)[nH]c2=O)[C@](C)(O)[C@@H]1O`, in data set [1], the CC50 is over 100 µM. The compound also registered a half-maximal effective concentration (EC50) in the data set with Hepatitis C virus of 7.75 µM. The selectivity ratio in data set [2] was over 12.9.

For the compound `CCCCCCCCCC(=O)Oc1ccc(COP(=O)(OCc2ccc(OC(=O)CCCCCCCCC)cc2)OP(=O)([O-])O[C@H](C)[C@H]2O[C@@H](n3ccc(=O)[nH]c3=O)[C@](C)(O)[C@@H]2O)cc1.CCCC[N+](CCCC)(CCCC)CCCC`, the CC50 in data set [1] is over 100 µM. Besides, the response in the data set with Hepatitis C virus was half-maximal at 2.6 µM (EC50). In addition, the selectivity ratio in data set [2] was over 38.5.

With `CCCCCCCCCC(=O)Oc1ccc(COP(=O)(OCc2ccc(OC(=O)CCCCCCCCC)cc2)OP(=O)([O-])OC[C@H]2O[C@@H](n3ccc(=O)[nH]c3=O)[C@](C)(O)[C@@H]2O)cc1.CCCC[N+](CCCC)(CCCC)CCCC`, in data set [1], the CC50 is over 100 µM. The EC50 with Hepatitis C virus worked out at 0.04 µM. Besides, in data set [2], the selectivity ratio is over 2590.

Turning to `CC(C)OC(=O)[C@H](C)N[P@](=O)(OC[C@H]1O[C@@H](n2ccc(=O)[nH]c2=O)[C@](C)(F)[C@@H]1O)Oc1ccccc1` [SOFOSBUVIR], in data set [1], the CC50 was over 1 µM. Besides, it took 0.03 µM to reach a half-maximal effect with Hepatitis C virus (EC50). Also, the selectivity ratio in data set [2] is over 29.2.

For the compound `CCCCCCCCCC(=O)Oc1ccc(COP(=O)(OCc2ccc(OC(=O)CCCCCCCCC)cc2)OP(=O)([O-])O[C@@H](C)[C@H]2O[C@@H](n3ccc(=O)[nH]c3=O)[C@](C)(O)[C@@H]2O)cc1.CCCC[N+](CCCC)(CCCC)CCCC`, the CC50 in data set [1] is over 83.2 µM. This compound also yielded an EC50 in the data set on Hepatitis C virus of 25.3 µM. In addition, in data set [2], the selectivity ratio was 3.29.

`CC(C)OC(=O)[C@H](C)N[P@@](=O)(Oc1ccccc1)O[C@H](C)[C@H]1O[C@@H](n2ccc(=O)[nH]c2=O)[C@](C)(O)[C@@H]1O`: the CC50 in data set [1] was over 100 µM. Besides, the concentration for a half-maximal effect (EC50) in the data set on Hepatitis C virus stood at 1.49 µM. The selectivity ratio in data set [2] was over 67.1.

As to `CC(C)OC(=O)[C@H](C)N[P@](=O)(OC[C@H]1O[C@@H](n2ccc(=O)[nH]c2=O)[C@](C)(O)[C@@H]1O)Oc1ccccc1`, the CC50 in data set [1] amounted to 85.6 µM. Moreover, the EC50 in the data set with Hepatitis C virus came out at 0.03 µM. In addition, the selectivity ratio in data set [2] is 2780.
